Converted amounts (≈) assume the structure as drawn. The source made the active and inactive calls.
Legend:
[1] = test system: Mycobacterium tuberculosis; experiment: Antimicrobial activity against Mycobacterium tuberculosis H37Rv in GASTD medium supplemented with 100 uM FeCl3 after 10 days by spectrophotometric analysis; type: functional, organism-based; settings: 240 h
Procedure, shortened: (§1)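 Virulent H37Rv, twofold microdilution in iron-limiting GASTD or GASTD plus 100 μM FeCl3, started at OD600 0.001 from deferrated stocks. Compounds were added in DMSO (0.5% final) up to 500 μM or the solubility limit. Cultures sat stationary for 10 days at 37 °C, read at OD600. IC50 from sigmoidal fits to triplicates; MIC90 is the lowest concentration giving ≥90% inhibition versus DMSO controls. Ratios are +Fe/GASTD.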

[2] = test system: Mycobacterium tuberculosis; experiment: Antimicrobial activity against Mycobacterium tuberculosis H37Rv in GASTD medium after 10 days by spectrophotometric analysis; type: functional, organism-based; settings: 240 h; procedure, shortened: as §1
[3] = test system: Mycobacterium tuberculosis; experiment: Bactericidal activity against Mycobacterium tuberculosis H37Rv in GASTD medium at 4 times MIC after 30 days by colony counting; type: functional, organism-based
Procedure, shortened: (§2)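 Duplicate GASTD cultures were treated and incubated as in the growth assay (37 °C, 10 days), then serial 10-fold dilutions were plated on Middlebrook 7H11. Colonies were counted after 30 days at 37 °C and reported as CFU/mL. Bactericidal was defined as >99% killing relative to inoculum.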

[4] = test system: Mycobacterium tuberculosis; experiment: Ratio of IC50 for Mycobacterium tuberculosis H37Rv in GASTD medium supplemented with 100 uM FeCl3 to IC50 for Mycobacterium tuberculosis H37Rv in Fe-deficient GASTD medium; type: functional; procedure, shortened: as §1
[5] = test system: Yersinia pestis; experiment: Bacteriostatic activity against Yersinia pestis KIM6-2082.1+ in PMHD medium at 2 times MIC after 3 days by colony counting; type: functional, organism-based
[6] = test system: Yersinia pestis; experiment: Antimicrobial activity against Yersinia pestis KIM6-2082.1+ in PMHD medium supplemented with 100 uM FeCl3 after 26 hrs by spectrophotometric analysis; type: functional, organism-based
[7] = test system: Yersinia pestis; experiment: Antimicrobial activity against Yersinia pestis KIM6-2082.1+ in PMHD medium after 26 hrs by spectrophotometric analysis; type: functional, organism-based
[8] = test system: Yersinia pestis; experiment: Ratio of MIC90 for Yersinia pestis KIM6-2082.1+ in PMHD medium supplemented with 100 uM FeCl3 to IC50 for Yersinia pestis KIM6-2082.1+ in Fe-deficient PMHD medium; type: functional
[9] = test system: Mycobacterium tuberculosis; experiment: Ratio of MIC90 for Mycobacterium tuberculosis H37Rv in GASTD medium supplemented with 100 uM FeCl3 to MIC90 for Mycobacterium tuberculosis H37Rv in Fe-deficient GASTD medium; type: functional; procedure, shortened: as §1
[10] = test system: HeLa; experiment: Cytotoxicity against human HeLa cells at 7 uM after 24 hrs by ATPLite assay; type: cell-based
Procedure, shortened: (§3)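 HeLa cells in 96-well format, read with an ATPLite reagent-based viability assay. Cell–compound contact lasted 4 hr or 24 hr, and viability was expressed relative to untreated controls.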

[11] = test system: HeLa; experiment: Cytotoxicity against human HeLa cells at 10 uM after 24 hrs by ATPLite assay; type: cell-based; procedure, shortened: as §3
[12] = test system: Yersinia pestis; experiment: Ratio of IC50 for Yersinia pestis KIM6-2082.1+ in PMHD medium supplemented with 100 uM FeCl3 to IC50 for Yersinia pestis KIM6-2082.1+ in Fe-deficient PMHD medium; type: functional
[13] = test system: HeLa; experiment: Cytotoxicity against human HeLa cells at 0.2 uM after 24 hrs by ATPLite assay; type: cell-based; procedure, shortened: as §3
[14] = test system: Yersinia pestis; experiment: Bactericidal activity against Yersinia pestis KIM6-2082.1+ in PMHD medium at 2 times MIC after 3 days by colony counting; type: functional, organism-based
[15] = test system: HeLa; experiment: Cytotoxicity against human HeLa cells at 21 uM after 24 hrs by ATPLite assay; type: cell-based; procedure, shortened: as §3
[16] = test system: HeLa; experiment: Cytotoxicity against human HeLa cells at 16 uM after 24 hrs by ATPLite assay; type: cell-based; procedure, shortened: as §3
[17] = test system: HeLa; experiment: Cytotoxicity against human HeLa cells at 125 uM after 24 hrs by ATPLite assay relative to control; type: cell-based; procedure, shortened: as §3
[18] = test system: Mycobacterium tuberculosis; experiment: Bactericidal activity against Mycobacterium tuberculosis H37Rv in GASTD medium at 2 times MIC after 30 days by colony counting; type: functional, organism-based; procedure, shortened: as §2
[19] = test system: HeLa; experiment: Cytotoxicity against human HeLa cells at 125 uM after 4 hrs by ATPLite assay; type: cell-based; procedure, shortened: as §3
[20] = test system: Yersinia pestis; experiment: Bactericidal activity against Yersinia pestis KIM6-2082.1+ in PMHD medium at MIC after 3 days by colony counting; type: functional, organism-based
[21] = test system: Yersinia pestis; experiment: Bacteriostatic activity against Yersinia pestis KIM6-2082.1+ in PMHD medium at MIC after 3 days by colony counting; type: functional, organism-based

Structure (SMILES)	IC50 [1] [µM]	MIC90 [1] [µM]	IC50 [2] [µM]	MIC90 [2] [µM]	Ratio IC50 [4]	IC50 [6] [µM]	MIC90 [6] [µM]	IC50 [7] [µM]	MIC90 [7] [µM]	Ratio [8]	Ratio [9]	Ratio IC50 [12]	Activity [14]	Activity [18]	further results
CSC(=S)N/N=C/c1ccccc1O	2	6 (≈ 1.36 µg/mL)	3	7 (≈ 1.58 µg/mL)	1	> 59	> 59	4	15 (≈ 3.39 µg/mL)	>4	1	>15			Activity [3]: Active; Activity [5]: Active; Activity [10]: Non-toxic; Activity [11]: Non-toxic
O=C(NO)N1CCN(C(=S)N/N=C/c2ccccc2O)CC1	> 8	> 8	20	> 31		> 4	> 4	0.04	0.2 (≈ 0.0647 µg/mL)	>20		>100			Activity [5]: Active; Activity [13]: Non-toxic
N=C(NO)N1N=C(c2ccccc2O)C[C@H]1c1ccc(O)cc1	22	31 (≈ 9.68 µg/mL)	47	125 (≈ 39 µg/mL)	0.5	> 63	> 63	5	21 (≈ 6.56 µg/mL)	>3	0.2	>13	Active	Active	Activity [15]: Non-toxic; Activity [16]: Non-toxic; Activity [17]: 70%; Activity [19]: Non-toxic
N=C(N)N1N=C(c2ccccc2O)C[C@H]1c1ccccc1O	23	66 (≈ 19.6 µg/mL)	44	66 (≈ 19.6 µg/mL)	1	> 63	> 63	7	42 (≈ 12.4 µg/mL)	>1	1	>9		Active	Activity [20]: Active
CSC(=S)N/N=C/c1ccc(O)cc1	33	59 (≈ 13.4 µg/mL)	31	59 (≈ 13.4 µg/mL)	1	> 233	> 233	137	388 (≈ 87.8 µg/mL)		1	>2		Active	Activity [21]: Active
N=C(NO)N1N=C(c2ccccc2O)C[C@H]1c1ccccc1O	32	> 125	37	125 (≈ 39 µg/mL)	1	> 16	> 16	4	16 (≈ 5 µg/mL)	>1	>1	>4	Active	Active	Activity [15]: Non-toxic; Activity [16]: Non-toxic
CSC(=S)N/N=C(\C)c1ccccc1O	4	9 (≈ 2.16 µg/mL)	4	10 (≈ 2.4 µg/mL)	1	156	233 (≈ 56 µg/mL)	61	116 (≈ 27.9 µg/mL)	2	1	>3	Active	Active	Activity [10]: Non-toxic; Activity [11]: Non-toxic

Source: ChEMBL document CHEMBL1914393, “Chemical scaffolds with structural similarities to siderophores of nonribosomal peptide-polyketide origin as novel antimicrobials against Mycobacterium tuberculosis and Yersinia pestis” (Bioorg Med Chem Lett, 2011)
